In brackets after ≈: the same amount, converted by molar mass. Activity calls are given as the source filed them. The calls are words filed in the database; no cut-off is given here.
What was measured:
K562 = assay: Growth inhibition of human K562 cells; assay type: functional
Procedure, shortened: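 K-562 suspension cultures in microplates were exposed to 10 concentrations of compound. Each well was diluted 1:50 in CASYTON and counted with a CASY 1 electronic cell analyzer (150 µm aperture), using the mean of three successive 0.4 mL counts. GI50 is the point where the concentration-response curve of cell counts/mL relative to control crosses the 50% line.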

HeLa = assay: Cytotoxicity against human HeLa cells; assay type: functional
Procedure, shortened: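 Adherent HeLa monolayers were incubated with 10 concentrations of compound, then glutaraldehyde-fixed and stained with 0.05% methylene blue for 15 min. After gentle washing, the stain was eluted with 0.33 N HCl and absorbance read at 630 nm. CC50 is the concentration causing 50% cytotoxic (lytic) effect.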

Mycobacterium kansasii [1] = assay: Antimycobacterial activity against Mycobacterium kansasii 6509/96 after 21 days by micromethod; assay type: functional; conditions: 6509/96, 504 h
Procedure, shortened: (§1)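 Micromethod MIC in Šula semisynthetic medium, with compounds added as DMSO solutions at 1000, 500, 250, 125, 62, 32, 16, 8, 4 and 2 µmol/L. Cultures were incubated at 37 °C, and M. kansasii was read at 7, 14 and 21 days. MIC is the lowest concentration at which mycobacterial growth was inhibited. INH served as standard. Strain 6509/96 was a clinical isolate.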

[2] = system: Mycobacterium tuberculosis; assay: Antimycobacterial activity against Mycobacterium tuberculosis CNCTC My 331/88 after 21 days by micromethod; assay type: functional; conditions: CNCTC My 331/88, 504 h
Procedure, shortened: (§2)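 MIC by micromethod in Šula semisynthetic medium. Compounds added as DMSO solutions at 1000, 500, 250, 125, 62, 32, 16, 8, 4 and 2 µmol/L. Incubated at 37 °C and read at 14 and 21 days. MIC taken as the lowest concentration that inhibited mycobacterial growth, expressed in µmol/L. INH run as standard. Strains from CNCTC.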

Mycobacterium avium [3] = assay: Antimycobacterial activity against Mycobacterium avium CNCTC My 330/88 after 21 days by micromethod; assay type: functional; conditions: CNCTC My 330/88, 504 h; procedure, shortened: as §2
Mycobacterium kansasii [4] = assay: Antimycobacterial activity against Mycobacterium kansasii 6509/96 after 14 days by micromethod; assay type: functional; conditions: 6509/96, 336 h; procedure, shortened: as §1
Mycobacterium kansasii [5] = assay: Antimycobacterial activity against Mycobacterium kansasii 6509/96 after 7 days by micromethod; assay type: functional; conditions: 6509/96, 168 h; procedure, shortened: as §1
Mycobacterium avium [6] = assay: Antimycobacterial activity against Mycobacterium avium CNCTC My 330/88 after 14 days by micromethod; assay type: functional; conditions: CNCTC My 330/88, 336 h; procedure, shortened: as §2
L929 = assay: Growth inhibition of mouse L929 cells; assay type: functional
Procedure, shortened: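 Antiproliferative assay on adherent L-929 monolayers exposed to 10 concentrations of compound. Cells were fixed with glutaraldehyde, stained with 0.05% methylene blue for 15 min, washed, and the dye eluted with 0.33 N HCl. OD was read at 630 nm, and GI50 is the concentration giving 50% growth inhibition.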

Mycobacterium kansasii [7] = assay: Antimycobacterial activity against Mycobacterium kansasii CNCTC My 235/80 after 14 days by micromethod; assay type: functional; conditions: CNCTC My 235/80, 336 h; procedure, shortened: as §1
Mycobacterium kansasii [8] = assay: Antimycobacterial activity against Mycobacterium kansasii CNCTC My 235/80 after 7 days by micromethod; assay type: functional; conditions: CNCTC My 235/80, 168 h; procedure, shortened: as §1
[9] = system: Mycobacterium tuberculosis; assay: Antimycobacterial activity against Mycobacterium tuberculosis CNCTC My 331/88 after 14 days by micromethod; assay type: functional; conditions: CNCTC My 331/88, 336 h; procedure, shortened: as §2
Mycobacterium kansasii [10] = assay: Antimycobacterial activity against Mycobacterium kansasii CNCTC My 235/80 after 21 days by micromethod; assay type: functional; conditions: CNCTC My 235/80, 504 h; procedure, shortened: as §1
Tetranychus urticae [11] = assay: Insecticidal activity against glasshouse red spider mite larvae; assay type: functional, organism-based
Tetranychus urticae [12] = assay: Insecticidal activity against glasshouse red spider mite egg; assay type: functional

SMILES	GI50 (K562)	CC50 (HeLa)	MIC (Mycobacterium kansasii [1])	MIC [2]	MIC (Mycobacterium avium [3])	MIC (Mycobacterium kansasii [4])	MIC (Mycobacterium kansasii [5])	MIC (Mycobacterium avium [6])	GI50 (L929)	MIC (Mycobacterium kansasii [7])	MIC (Mycobacterium kansasii [8])	MIC [9]	MIC (Mycobacterium kansasii [10])	Activity (Tetranychus urticae [11])	Activity (Tetranychus urticae [12])
NC(=S)c1cccc(CSc2nc3ccccc3o2)c1	5.5 µg/mL (≈ 18.3 µM)	21.6 µg/mL (≈ 71.9 µM)	32 µM (≈ 9.61 µg/mL)	16 µM (≈ 4.81 µg/mL)	62 µM (≈ 18.6 µg/mL)	32 µM (≈ 9.61 µg/mL)	8 µM (≈ 2.4 µg/mL)	62 µM (≈ 18.6 µg/mL)	17.3 µg/mL (≈ 57.6 µM)	32 µM (≈ 9.61 µg/mL)	8 µM (≈ 2.4 µg/mL)	8 µM (≈ 2.4 µg/mL)	32 µM (≈ 9.61 µg/mL)	–	–
NC(=S)c1ccc(CSc2nc3ccccc3o2)cc1	9.4 µg/mL (≈ 31.3 µM)	23.6 µg/mL (≈ 78.6 µM)	16 µM (≈ 4.81 µg/mL)	16 µM (≈ 4.81 µg/mL)	32 µM (≈ 9.61 µg/mL)	16 µM (≈ 4.81 µg/mL)	8 µM (≈ 2.4 µg/mL)	32 µM (≈ 9.61 µg/mL)	23.8 µg/mL (≈ 79.2 µM)	16 µM (≈ 4.81 µg/mL)	8 µM (≈ 2.4 µg/mL)	8 µM (≈ 2.4 µg/mL)	16 µM (≈ 4.81 µg/mL)	–	–
O=[N+]([O-])c1cc(CSc2nc3ccccc3o2)cc([N+](=O)[O-])c1	9.2 µg/mL (≈ 27.8 µM)	> 50 µg/mL	8 µM (≈ 2.65 µg/mL)	8 µM (≈ 2.65 µg/mL)	> 32 µM	8 µM (≈ 2.65 µg/mL)	4 µM (≈ 1.33 µg/mL)	> 16 µM	22.4 µg/mL (≈ 67.6 µM)	4 µM (≈ 1.33 µg/mL)	2 µM (≈ 0.663 µg/mL)	8 µM (≈ 2.65 µg/mL)	4 µM (≈ 1.33 µg/mL)	–	–
Clc1ccc(CSc2nc3ccccc3o2)cc1	–	–	125 µM (≈ 34.5 µg/mL)	> 500 µM	62 µM (≈ 17.1 µg/mL)	62 µM (≈ 17.1 µg/mL)	32 µM (≈ 8.82 µg/mL)	62 µM (≈ 17.1 µg/mL)	–	62 µM (≈ 17.1 µg/mL)	32 µM (≈ 8.82 µg/mL)	250 µM (≈ 68.9 µg/mL)	125 µM (≈ 34.5 µg/mL)	Active	Active
O=[N+]([O-])c1cccc(F)c1CSc1nc2ccccc2o1	–	–	> 62 µM	> 62 µM	125 µM (≈ 38 µg/mL)	> 32 µM	32 µM (≈ 9.74 µg/mL)	62 µM (≈ 18.9 µg/mL)	–	> 32 µM	> 32 µM	> 62 µM	> 32 µM	–	–
N#Cc1cccc(CSc2nc3ccccc3o2)c1	–	–	62 µM (≈ 16.5 µg/mL)	125 µM (≈ 33.3 µg/mL)	62 µM (≈ 16.5 µg/mL)	62 µM (≈ 16.5 µg/mL)	32 µM (≈ 8.52 µg/mL)	62 µM (≈ 16.5 µg/mL)	–	62 µM (≈ 16.5 µg/mL)	32 µM (≈ 8.52 µg/mL)	125 µM (≈ 33.3 µg/mL)	125 µM (≈ 33.3 µg/mL)	–	–
Brc1cccc(CSc2nc3ccccc3o2)c1	–	–	62 µM (≈ 19.9 µg/mL)	250 µM (≈ 80.1 µg/mL)	32 µM (≈ 10.2 µg/mL)	32 µM (≈ 10.2 µg/mL)	32 µM (≈ 10.2 µg/mL)	32 µM (≈ 10.2 µg/mL)	–	32 µM (≈ 10.2 µg/mL)	32 µM (≈ 10.2 µg/mL)	125 µM (≈ 40 µg/mL)	62 µM (≈ 19.9 µg/mL)	–	–
O=[N+]([O-])c1ccc(CSc2nc3ccccc3o2)c([N+](=O)[O-])c1	10.4 µg/mL (≈ 31.4 µM)	45.1 µg/mL (≈ 136 µM)	8 µM (≈ 2.65 µg/mL)	8 µM (≈ 2.65 µg/mL)	> 32 µM	8 µM (≈ 2.65 µg/mL)	4 µM (≈ 1.33 µg/mL)	> 16 µM	> 50 µg/mL	4 µM (≈ 1.33 µg/mL)	4 µM (≈ 1.33 µg/mL)	8 µM (≈ 2.65 µg/mL)	4 µM (≈ 1.33 µg/mL)	–	–
FC(F)(F)c1ccc(CSc2nc3ccccc3o2)cc1	–	–	62 µM (≈ 19.2 µg/mL)	125 µM (≈ 38.7 µg/mL)	62 µM (≈ 19.2 µg/mL)	32 µM (≈ 9.9 µg/mL)	16 µM (≈ 4.95 µg/mL)	62 µM (≈ 19.2 µg/mL)	–	62 µM (≈ 19.2 µg/mL)	32 µM (≈ 9.9 µg/mL)	125 µM (≈ 38.7 µg/mL)	125 µM (≈ 38.7 µg/mL)	–	–
FC(F)(F)c1cccc(CSc2nc3ccccc3o2)c1	–	–	62 µM (≈ 19.2 µg/mL)	125 µM (≈ 38.7 µg/mL)	32 µM (≈ 9.9 µg/mL)	32 µM (≈ 9.9 µg/mL)	32 µM (≈ 9.9 µg/mL)	32 µM (≈ 9.9 µg/mL)	–	32 µM (≈ 9.9 µg/mL)	32 µM (≈ 9.9 µg/mL)	62 µM (≈ 19.2 µg/mL)	62 µM (≈ 19.2 µg/mL)	–	–

From ChEMBL document CHEMBL1137696, “Preparation and in vitro evaluation of benzylsulfanyl benzoxazole derivatives as potential antituberculosis agents” (2009)
